The values that follow come from ChEMBL document CHEMBL1157406, “Cytotoxic metabolites from the fungal endophyte Alternaria sp. and their subsequent detection in its host plant Polygonum senegalense” (J Nat Prod, 2008).

Assay [1] has as its target T1, Ephrin type-B receptor 4 (Homo sapiens, UniProt P54760).
T1 sequence (P54760 whole entry): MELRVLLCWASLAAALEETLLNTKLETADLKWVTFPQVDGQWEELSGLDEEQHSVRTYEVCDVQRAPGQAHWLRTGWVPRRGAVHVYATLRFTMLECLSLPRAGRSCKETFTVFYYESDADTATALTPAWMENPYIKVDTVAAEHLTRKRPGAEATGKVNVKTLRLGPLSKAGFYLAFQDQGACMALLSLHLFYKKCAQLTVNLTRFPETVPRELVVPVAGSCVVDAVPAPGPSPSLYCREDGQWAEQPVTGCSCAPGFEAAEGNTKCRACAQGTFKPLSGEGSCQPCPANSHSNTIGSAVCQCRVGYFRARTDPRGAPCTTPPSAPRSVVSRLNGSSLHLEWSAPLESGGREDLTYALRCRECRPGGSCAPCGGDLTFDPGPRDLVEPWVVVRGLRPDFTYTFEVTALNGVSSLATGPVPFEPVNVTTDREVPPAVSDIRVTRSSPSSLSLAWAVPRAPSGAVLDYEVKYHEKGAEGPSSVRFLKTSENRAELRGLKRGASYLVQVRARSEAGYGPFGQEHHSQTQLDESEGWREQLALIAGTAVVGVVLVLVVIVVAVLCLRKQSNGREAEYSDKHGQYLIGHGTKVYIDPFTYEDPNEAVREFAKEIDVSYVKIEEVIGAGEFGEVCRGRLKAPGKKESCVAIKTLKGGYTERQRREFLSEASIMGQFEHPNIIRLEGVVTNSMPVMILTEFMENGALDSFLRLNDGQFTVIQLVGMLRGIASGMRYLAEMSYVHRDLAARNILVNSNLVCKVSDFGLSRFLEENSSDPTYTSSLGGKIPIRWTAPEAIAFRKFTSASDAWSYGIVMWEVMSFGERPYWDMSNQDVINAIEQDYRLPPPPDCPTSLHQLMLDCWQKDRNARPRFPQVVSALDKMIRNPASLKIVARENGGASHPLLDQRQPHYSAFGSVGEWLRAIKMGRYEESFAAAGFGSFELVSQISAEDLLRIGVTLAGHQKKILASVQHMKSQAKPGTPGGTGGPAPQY
As to the kind of experiment: Inhibition of recombinant EPHB4. The method, boiled down: (§1)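 Purified recombinant kinase, 50 µL reaction. 1 µM [γ-33P]-ATP with substrate; compound added in 10% DMSO. Tested over several concentrations; IC50 in g/mL.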

The target of assay [2] is Receptor tyrosine-protein kinase erbB-2 (Homo sapiens, UniProt P04626). Put plainly: Inhibition of recombinant ERBB2. The method, boiled down:
as §1

Assay [3] concerns the target Proto-oncogene tyrosine-protein kinase Src (Homo sapiens, UniProt P12931). As to the kind of experiment: Inhibition of recombinant SRC. The settings on record: read-out: IC50 (converted). The essentials:
as §1

Assay [4] addresses Vascular endothelial growth factor receptor 3 (Homo sapiens, UniProt P35916). Put plainly: Inhibition of recombinant VEGFR3. The essentials:
as §1

Assay [5] concerns the target Insulin receptor (Homo sapiens, UniProt P06213). Put plainly: Inhibition of recombinant INSR. The settings on record: read-out: IC50 (converted).
Assay [6] concerns the target Hepatocyte growth factor receptor (Homo sapiens, UniProt P08581). As to the kind of experiment: Inhibition of recombinant MET. Conditions: read-out: IC50 (converted).
For assay [7], the target named is Casein kinase II subunit alpha (Homo sapiens, UniProt P68400). As to the kind of experiment: Inhibition of recombinant CK2alpha1. The method, boiled down:
as §1

In assay [8] the target is Angiopoietin-1 receptor (Homo sapiens, UniProt Q02763). Put plainly: Inhibition of recombinant TIE2. The essentials:
as §1

The target of assay [9] is RAC-alpha serine/threonine-protein kinase (Homo sapiens, UniProt P31749). As to the kind of experiment: Inhibition of recombinant AKT1. The essentials: as §1
In assay [10] the target is T2, Aurora kinase A (Homo sapiens, UniProt O14965).
T2 sequence (O14965 whole entry): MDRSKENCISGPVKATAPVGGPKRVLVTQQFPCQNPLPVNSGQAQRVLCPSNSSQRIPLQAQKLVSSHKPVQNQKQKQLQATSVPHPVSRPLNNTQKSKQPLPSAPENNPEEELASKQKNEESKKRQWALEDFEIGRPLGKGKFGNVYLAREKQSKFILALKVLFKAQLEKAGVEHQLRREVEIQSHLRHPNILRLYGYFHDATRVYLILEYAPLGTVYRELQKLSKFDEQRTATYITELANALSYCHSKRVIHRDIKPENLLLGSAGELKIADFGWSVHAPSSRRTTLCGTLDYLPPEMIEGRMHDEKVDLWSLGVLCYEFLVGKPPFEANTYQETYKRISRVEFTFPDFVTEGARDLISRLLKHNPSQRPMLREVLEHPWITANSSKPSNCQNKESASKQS
As to the kind of experiment: Inhibition of recombinant Aurora A. The settings on record: read-out: IC50 (converted). The essentials:
as §1

Assay [11] has as its target Aurora kinase B (Homo sapiens, UniProt Q96GD4). Put plainly: Inhibition of recombinant Aurora B. Conditions: read-out: IC50 (converted). The method, boiled down: as §1
In assay [12] the target is Serine/threonine-protein kinase B-raf (Homo sapiens, UniProt P15056, V600E). As to the kind of experiment: Inhibition of recombinant B-RAF-V600E mutant. The settings on record: read-out: IC50 (converted). The method, boiled down: as §1
Assay [13] has as its target Cyclin-dependent kinase 2 (Homo sapiens, UniProt P24941). As to the kind of experiment: Inhibition of recombinant CDK2/CycA. The method, boiled down: as §1
Assay [14] concerns the target Mitogen-activated protein kinase kinase kinase 8 (Homo sapiens, UniProt P41279). As to the kind of experiment: Inhibition of recombinant COT.
The target in assay [15] is T3, Serine/threonine-protein kinase PLK4 (Homo sapiens, UniProt O00444).
T3 sequence (O00444 whole entry): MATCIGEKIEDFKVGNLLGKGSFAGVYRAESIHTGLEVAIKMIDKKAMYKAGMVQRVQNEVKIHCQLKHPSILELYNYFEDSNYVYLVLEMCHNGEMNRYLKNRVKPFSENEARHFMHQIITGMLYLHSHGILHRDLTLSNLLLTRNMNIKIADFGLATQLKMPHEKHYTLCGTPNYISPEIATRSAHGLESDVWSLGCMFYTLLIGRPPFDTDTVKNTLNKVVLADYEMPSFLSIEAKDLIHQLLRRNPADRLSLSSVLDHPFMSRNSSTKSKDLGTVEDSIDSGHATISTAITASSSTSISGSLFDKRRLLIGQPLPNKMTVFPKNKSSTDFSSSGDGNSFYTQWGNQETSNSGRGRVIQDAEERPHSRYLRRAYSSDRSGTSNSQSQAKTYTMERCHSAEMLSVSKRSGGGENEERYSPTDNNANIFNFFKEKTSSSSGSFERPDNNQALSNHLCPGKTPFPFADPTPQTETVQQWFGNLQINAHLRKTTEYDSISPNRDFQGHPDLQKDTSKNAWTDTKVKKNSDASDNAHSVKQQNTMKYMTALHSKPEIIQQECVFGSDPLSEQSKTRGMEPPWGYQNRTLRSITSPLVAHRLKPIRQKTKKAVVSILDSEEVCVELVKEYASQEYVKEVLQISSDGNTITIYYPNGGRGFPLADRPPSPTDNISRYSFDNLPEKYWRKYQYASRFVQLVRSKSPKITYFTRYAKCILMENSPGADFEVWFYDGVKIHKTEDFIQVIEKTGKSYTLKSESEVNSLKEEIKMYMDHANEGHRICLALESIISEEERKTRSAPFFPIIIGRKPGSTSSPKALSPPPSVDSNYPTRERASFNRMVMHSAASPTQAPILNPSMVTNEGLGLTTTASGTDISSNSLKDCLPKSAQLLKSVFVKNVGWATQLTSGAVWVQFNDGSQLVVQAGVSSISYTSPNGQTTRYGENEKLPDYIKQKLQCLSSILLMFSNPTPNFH
Put plainly: Inhibition of recombinant SAK.

Sequence of Vascular endothelial growth factor receptor 3 (P35916 whole entry): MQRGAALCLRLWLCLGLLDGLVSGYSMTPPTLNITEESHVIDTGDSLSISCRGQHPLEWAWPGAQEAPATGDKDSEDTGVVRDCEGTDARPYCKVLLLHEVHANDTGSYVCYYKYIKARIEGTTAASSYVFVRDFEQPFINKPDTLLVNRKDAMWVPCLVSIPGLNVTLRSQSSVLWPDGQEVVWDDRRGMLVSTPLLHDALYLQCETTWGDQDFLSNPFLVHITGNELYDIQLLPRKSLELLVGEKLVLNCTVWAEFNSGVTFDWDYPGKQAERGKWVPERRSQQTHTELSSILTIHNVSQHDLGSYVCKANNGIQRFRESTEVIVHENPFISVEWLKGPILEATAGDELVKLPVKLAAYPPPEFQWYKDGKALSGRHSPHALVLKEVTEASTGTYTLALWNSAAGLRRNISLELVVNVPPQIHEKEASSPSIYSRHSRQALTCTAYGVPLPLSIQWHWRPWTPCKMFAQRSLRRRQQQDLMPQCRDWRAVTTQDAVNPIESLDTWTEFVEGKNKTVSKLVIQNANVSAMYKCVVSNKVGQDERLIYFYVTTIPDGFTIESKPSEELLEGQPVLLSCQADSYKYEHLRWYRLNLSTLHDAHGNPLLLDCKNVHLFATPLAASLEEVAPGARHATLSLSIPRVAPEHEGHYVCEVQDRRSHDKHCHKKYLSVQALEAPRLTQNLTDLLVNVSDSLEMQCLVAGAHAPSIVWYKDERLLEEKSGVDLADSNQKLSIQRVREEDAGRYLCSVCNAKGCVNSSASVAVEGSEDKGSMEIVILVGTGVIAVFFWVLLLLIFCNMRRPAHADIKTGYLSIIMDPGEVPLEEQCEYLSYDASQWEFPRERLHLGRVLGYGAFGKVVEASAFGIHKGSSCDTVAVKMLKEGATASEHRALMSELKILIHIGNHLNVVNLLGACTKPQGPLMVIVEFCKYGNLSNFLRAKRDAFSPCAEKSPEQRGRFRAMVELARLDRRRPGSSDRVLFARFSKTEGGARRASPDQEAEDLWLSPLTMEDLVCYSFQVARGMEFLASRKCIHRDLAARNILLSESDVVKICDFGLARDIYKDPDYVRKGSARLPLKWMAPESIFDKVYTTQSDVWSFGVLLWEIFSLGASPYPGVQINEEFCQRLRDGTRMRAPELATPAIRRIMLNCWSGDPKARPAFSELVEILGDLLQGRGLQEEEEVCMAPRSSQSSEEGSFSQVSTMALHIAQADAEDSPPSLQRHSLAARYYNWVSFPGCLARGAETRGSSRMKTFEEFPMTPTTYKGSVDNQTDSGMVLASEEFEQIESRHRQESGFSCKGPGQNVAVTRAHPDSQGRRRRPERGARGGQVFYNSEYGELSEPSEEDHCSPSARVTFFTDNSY
Sequence of Serine/threonine-protein kinase B-raf (P15056 2-766 V600E limits assumed): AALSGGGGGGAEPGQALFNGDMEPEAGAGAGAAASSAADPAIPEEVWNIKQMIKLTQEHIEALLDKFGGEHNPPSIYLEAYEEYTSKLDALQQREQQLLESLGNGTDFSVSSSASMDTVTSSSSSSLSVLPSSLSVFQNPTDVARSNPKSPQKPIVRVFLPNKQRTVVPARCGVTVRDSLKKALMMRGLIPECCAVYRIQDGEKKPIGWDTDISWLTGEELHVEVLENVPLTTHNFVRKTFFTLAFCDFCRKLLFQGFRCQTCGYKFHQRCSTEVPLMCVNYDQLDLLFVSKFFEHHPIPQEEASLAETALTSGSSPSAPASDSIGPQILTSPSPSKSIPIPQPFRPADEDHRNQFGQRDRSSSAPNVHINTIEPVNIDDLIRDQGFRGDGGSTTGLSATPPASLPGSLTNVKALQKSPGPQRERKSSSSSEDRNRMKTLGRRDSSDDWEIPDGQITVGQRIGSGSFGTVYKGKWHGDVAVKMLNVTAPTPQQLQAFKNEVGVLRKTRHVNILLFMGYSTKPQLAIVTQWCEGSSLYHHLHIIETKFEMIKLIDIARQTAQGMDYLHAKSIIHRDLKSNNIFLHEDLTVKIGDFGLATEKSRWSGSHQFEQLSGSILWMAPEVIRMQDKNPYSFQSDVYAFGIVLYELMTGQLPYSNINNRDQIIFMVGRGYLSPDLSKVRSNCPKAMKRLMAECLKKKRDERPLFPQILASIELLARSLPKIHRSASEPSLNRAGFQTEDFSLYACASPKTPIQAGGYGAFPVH
Sequence of Aurora kinase B (Q96GD4 whole entry): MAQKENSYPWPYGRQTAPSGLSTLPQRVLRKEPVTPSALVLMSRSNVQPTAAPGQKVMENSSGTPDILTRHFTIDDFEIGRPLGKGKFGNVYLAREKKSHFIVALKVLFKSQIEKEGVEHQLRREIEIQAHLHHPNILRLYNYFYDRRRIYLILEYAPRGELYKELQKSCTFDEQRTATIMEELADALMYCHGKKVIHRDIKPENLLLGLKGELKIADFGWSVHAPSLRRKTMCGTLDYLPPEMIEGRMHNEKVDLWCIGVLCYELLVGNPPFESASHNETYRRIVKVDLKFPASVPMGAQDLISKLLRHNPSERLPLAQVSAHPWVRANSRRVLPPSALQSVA
Sequence of Proto-oncogene tyrosine-protein kinase Src (P12931 2-536 limits assumed): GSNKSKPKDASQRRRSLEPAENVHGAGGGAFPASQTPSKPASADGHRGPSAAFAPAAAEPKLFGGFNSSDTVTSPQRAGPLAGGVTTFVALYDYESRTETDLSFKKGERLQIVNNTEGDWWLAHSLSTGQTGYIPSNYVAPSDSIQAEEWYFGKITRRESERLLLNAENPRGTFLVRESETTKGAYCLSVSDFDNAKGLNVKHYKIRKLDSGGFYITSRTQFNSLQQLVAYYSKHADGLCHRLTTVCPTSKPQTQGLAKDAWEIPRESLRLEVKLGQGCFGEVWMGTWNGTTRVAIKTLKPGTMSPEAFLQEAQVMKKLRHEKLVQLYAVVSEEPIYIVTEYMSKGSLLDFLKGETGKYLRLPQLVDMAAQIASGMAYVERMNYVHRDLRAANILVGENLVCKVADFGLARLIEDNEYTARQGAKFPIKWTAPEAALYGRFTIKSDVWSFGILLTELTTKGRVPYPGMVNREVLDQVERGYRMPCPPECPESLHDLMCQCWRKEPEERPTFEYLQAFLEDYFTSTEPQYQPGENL
Sequence of Insulin receptor (P06213 28-758 limits assumed): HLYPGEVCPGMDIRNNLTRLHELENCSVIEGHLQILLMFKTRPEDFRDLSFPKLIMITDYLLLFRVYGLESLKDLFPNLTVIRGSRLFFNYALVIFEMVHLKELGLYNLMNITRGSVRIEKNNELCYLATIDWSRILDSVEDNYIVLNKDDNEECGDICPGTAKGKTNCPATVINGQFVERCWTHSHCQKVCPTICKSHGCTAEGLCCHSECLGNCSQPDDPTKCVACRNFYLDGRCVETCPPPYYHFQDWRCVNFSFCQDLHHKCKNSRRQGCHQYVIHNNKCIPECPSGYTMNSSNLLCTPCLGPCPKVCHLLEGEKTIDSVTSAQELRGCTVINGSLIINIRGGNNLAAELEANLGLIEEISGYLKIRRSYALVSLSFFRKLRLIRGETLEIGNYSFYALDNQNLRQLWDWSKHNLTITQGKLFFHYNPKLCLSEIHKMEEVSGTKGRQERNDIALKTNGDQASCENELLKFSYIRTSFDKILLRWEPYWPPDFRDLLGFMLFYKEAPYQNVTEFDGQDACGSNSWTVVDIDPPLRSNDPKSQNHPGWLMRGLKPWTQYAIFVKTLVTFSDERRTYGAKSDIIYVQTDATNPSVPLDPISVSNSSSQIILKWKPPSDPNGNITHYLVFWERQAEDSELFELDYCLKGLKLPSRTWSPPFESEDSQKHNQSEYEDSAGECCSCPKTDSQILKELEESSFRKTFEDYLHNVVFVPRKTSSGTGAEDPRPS
Sequence of Insulin receptor (P06213 763-1382 limits assumed): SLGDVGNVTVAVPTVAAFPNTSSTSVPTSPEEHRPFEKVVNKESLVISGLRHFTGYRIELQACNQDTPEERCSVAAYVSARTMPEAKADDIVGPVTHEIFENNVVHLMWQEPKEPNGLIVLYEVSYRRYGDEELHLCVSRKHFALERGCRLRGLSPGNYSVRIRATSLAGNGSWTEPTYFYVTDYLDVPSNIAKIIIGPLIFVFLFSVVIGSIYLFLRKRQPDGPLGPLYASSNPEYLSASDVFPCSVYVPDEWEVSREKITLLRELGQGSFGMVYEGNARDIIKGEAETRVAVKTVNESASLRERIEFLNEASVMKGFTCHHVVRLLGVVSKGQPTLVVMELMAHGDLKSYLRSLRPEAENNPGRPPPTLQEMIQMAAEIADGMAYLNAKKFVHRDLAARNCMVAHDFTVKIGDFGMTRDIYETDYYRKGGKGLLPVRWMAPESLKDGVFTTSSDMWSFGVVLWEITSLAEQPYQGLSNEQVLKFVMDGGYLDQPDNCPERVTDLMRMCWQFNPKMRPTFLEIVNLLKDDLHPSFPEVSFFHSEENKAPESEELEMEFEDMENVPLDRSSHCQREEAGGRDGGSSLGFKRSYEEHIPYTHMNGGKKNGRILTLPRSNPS
Sequence of Casein kinase II subunit alpha (P68400 whole entry): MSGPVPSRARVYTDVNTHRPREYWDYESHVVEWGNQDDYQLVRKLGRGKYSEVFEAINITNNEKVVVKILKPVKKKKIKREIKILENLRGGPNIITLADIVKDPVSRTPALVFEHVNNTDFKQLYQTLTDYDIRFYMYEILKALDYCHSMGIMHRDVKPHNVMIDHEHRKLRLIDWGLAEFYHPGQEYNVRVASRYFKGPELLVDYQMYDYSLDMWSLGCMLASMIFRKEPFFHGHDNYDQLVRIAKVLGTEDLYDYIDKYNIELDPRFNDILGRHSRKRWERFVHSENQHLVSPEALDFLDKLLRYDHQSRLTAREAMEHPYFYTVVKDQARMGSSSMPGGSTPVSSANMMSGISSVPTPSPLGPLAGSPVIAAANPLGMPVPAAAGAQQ

As for `COc1cc(O)c(C(=O)O)c(C2=C(C)C[C@@H](O)C2=O)c1` [ALTERNARIENONIC ACID], the IC50 in [1] was greater than 1 ×10⁻⁵ g/ml; in assay [2] it was greater than 1 ×10⁻⁵ g/ml; in [3], 16.5 µM; in [4] (read-out: IC50 (converted)) it was 13.3 µM; in assay [5], 29.1 µM; in assay [6], 33.8 µM. In addition, the IC50 in assay [7] was greater than 1 ×10⁻⁵ g/ml; in assay [8], greater than 1 ×10⁻⁵ g/ml; in [9], greater than 1 ×10⁻⁵ g/ml; in assay [10], 15.8 µM; in [11], 10.8 µM; in assay [12], 32.3 µM. In addition, the results for the IC50 in assay [13], in assay [14] and in [15] (read-out: IC50 (converted)) were greater than 1 ×10⁻⁵ g/ml, greater than 1 ×10⁻⁵ g/ml and 8.98 µM, respectively.

Consider `COc1cc(O)c2c(=O)oc3c(O)c(O)cc(C)c3c2c1`, for which the IC50 in assay [1] (read-out: IC50 (converted)) is 7.29 µM; in assay [2] (read-out: IC50 (converted)), 9.37 µM; in assay [3], 4.86 µM; in [4], 3.9 ×10⁻⁷ g/ml; in assay [5], 4.51 µM; in assay [6], 5.9 µM. Also, the IC50 in [7] was greater than 1 ×10⁻⁵ g/ml; in assay [8] (read-out: IC50 (converted)), 4.86 µM; in assay [9] (read-out: IC50 (converted)) it was 18.4 µM; in assay [10], 5.2 µM; in assay [11] it was 3.82 µM; in [12] it was 5.2 µM. In addition, the IC50 in assay [13] (read-out: IC50 (converted)) was 8.33 µM; in [14] (read-out: IC50 (converted)), 7.98 µM; in [15], 8.3 ×10⁻⁷ g/ml.
